Data taken from article PMC4097887 (Journal of medicinal chemistry, 2008).
Marks after values point to notes of the source that are not given here. One block for each molecule: values may come before it.

Assays:
KG-1 AML cells [1] = assay: KG-1 proliferation inhibition; type: cell-based, human
Procedure, shortened: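 KG-1 cells in medium with 5% FBS attached overnight and were then exposed to test compound in Me2SO or to Me2SO alone (final 0.1%) for the indicated time. Cells were harvested and counted with a hemocytometer in triplicate wells. Proliferation inhibition is given as IC50 and as percent inhibition at the highest concentration tested.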

[2] = target: T1, recombinant human small heterodimer partner (SHP) (Homo sapiens, UniProt Q15466); details: cited from earlier work
T1 sequence (Q15466 1-257): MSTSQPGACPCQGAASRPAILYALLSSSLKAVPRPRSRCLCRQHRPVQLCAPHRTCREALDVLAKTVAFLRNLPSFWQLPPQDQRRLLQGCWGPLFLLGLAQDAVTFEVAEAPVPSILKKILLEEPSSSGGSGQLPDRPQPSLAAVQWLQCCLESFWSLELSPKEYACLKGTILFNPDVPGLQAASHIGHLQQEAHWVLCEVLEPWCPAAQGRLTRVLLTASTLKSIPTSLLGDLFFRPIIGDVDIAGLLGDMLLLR

[3] = doses found to induce cancer cell apoptosis in vitro; cited from earlier work
[4] = test system: IGROV ovarian cancer cells; details: at antiproliferative IC80 value, propidium iodide staining; cited from earlier work
[5] = test system: DU-145, MDA-MB-231 and H292 cancer cell lines; assay: Proliferation inhibition of the three solid tumor cell lines; type: cell-based, human
Procedure, shortened: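 DU-145, MDA-MB-231 and H292 cells attached for 24 h and were then treated for 72 h with test compound in Me2SO or with vehicle alone (final Me2SO 0.1%). Medium and compound were replaced at 48 h. Viable cells were measured by tetrazolium (MTS-type) reduction in triplicate per concentration, and IC50 values were calculated from these counts.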

KG-1 AML cells [6] = assay: KG-1 cell apoptosis; type: cell-based, human
Procedure, shortened: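 Cells in medium with 5% FBS attached overnight, then exposed to test compound in Me2SO or to Me2SO alone (final 0.1%). Exposure was 24 h for HL-60R and 48 h for KG-1. Apoptotic cells were scored by acridine orange staining on at least three replicates and expressed as percent apoptosis.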

AML animal model = details: cited from earlier work
[7] = test system: human microvascular endothelial (HMVE) cells; assay: HMVE cell growth inhibition; type: cell-based; details: 0.5 μM

Structure (SMILES): CC(=O)Nc1ccc(-c2ccc(/C=C/C(=O)O)cc2Cl)cc1C12CC3CC(CC(C3)C1)C2 [compound 2]
- further reduction of KG-1 antiproliferative activity relative to 3 (KG-1 AML cells [1]; 5.0 μM): 50%

Structure (SMILES): O=C(O)c1ccc2cc(-c3ccc(O)c(C45CC6CC(CC(C6)C4)C5)c3)ccc2c1 [compound 13, 6-[3′-(1-adamantyl)-4′-hydroxyphenyl]-2-naphthoic acid]
- affinity of [5,5′-3H2]AHPN for recombinant human SHP [2]: low nanomolar affinity

Structure (SMILES): O=C(O)/C=C/c1ccc(-c2ccc(O)c(C34CC5CC(CC(C5)C3)C4)c2)cc1 [compound 15, (E)-4-[3′-(1-adamantyl)-4′-hydroxyphenyl]cinnamic acid]
- adverse systemic effects in mice [3]: produced adverse systemic effects
- apoptosis induced in ovarian cancer cell line [4]: 50%

- calculated IC50 values higher than those of 1, three solid tumor cell lines [5]: 10–20 fold
Structure (SMILES): O=C(O)/C=C/c1ccc(-c2ccc(O)c(C34CC5CC(CC3C5)C4)c2)c(Cl)c1 [compound 8]
- KG-1 proliferation inhibition relative to 1 (KG-1 AML cells [1]; 5.0 μM): 1.2 fold
- KG-1 apoptotic activity as % of that exhibited by 1 (KG-1 AML cells [6]; 5.0 μM): 31%
- KG-1 apoptosis at 48 h (%) (KG-1 AML cells [6]; 5.0 μM): 16 ^j %

Structure (SMILES): CC(C)(C)C#Cc1cc(-c2ccc(/C=C/C(=O)O)cc2Cl)ccc1O [compound 6]
- KG-1 antiproliferative activity as fraction of that of 1 (KG-1 AML cells [1]; 5.0 μM): approximately one-third

Structure (SMILES): O=C(O)/C=C/c1ccc(-c2ccc(O)c(C34CC5CC(CC(C5)C3)C4)c2)c(Cl)c1 [compound 1, (E)-4-[3′-(1-adamantyl)-4′-hydroxyphenyl]-3-chlorocinnamic acid]
- survival in an AML animal model (AML animal model): extension of survival

Structure (SMILES): O=C(O)/C=C/c1ccc(-c2ccc(F)cc2)c(Cl)c1 [compound 5]
- % inhibition of KG-1 proliferation at highest concentration evaluated (KG-1 AML cells [1]; 5 μM, 48 h): 0%

Structure (SMILES): CC(C)(C)c1cc(-c2ccc3cc(C(=O)O)ccc3c2)ccc1O [compound 21]
- reduction of HMVE cell growth inhibition relative to 13 [7]: 7 fold

Structure (SMILES): O=C(O)c1ccc2cc(-c3cccc(C45CC6CC(CC(C6)C4)C5)c3)ccc2c1 [compound 18]
- HMVE cell growth inhibition at 72 h (%) ([7]; 72 h (Table 1)): moderate

- calculated IC50 values higher than those of 1, three solid tumor cell lines [5]: 3–4 fold
Structure (SMILES): Nc1ccc(-c2ccc(/C=C/C(=O)O)cc2Cl)cc1C12CC3CC(CC(C3)C1)C2 [compound 3]
- increase of IC50 for KG-1 proliferation inhibition compared to 1 (KG-1 AML cells [1]): ~3.6 fold
- weakening of KG-1 apoptosis induction relative to 1 (KG-1 AML cells [6]; 1.0 μM): 67%
- weakening of KG-1 apoptosis induction relative to 1 (KG-1 AML cells [6]; 5.0 μM): 27%
- KG-1 apoptosis at 48 h (%) (KG-1 AML cells [6]; 5.0 μM): 40 ^j %
